Assay results as given in ChEMBL document CHEMBL3259739, “Synthesis and structure-activity relationship of trisubstituted thiazoles as Cdc7 kinase inhibitors” (Eur J Med Chem, 2014).

How the values were obtained:
[1] = target: MAP kinase-activated protein kinase 2 (Homo sapiens) (UniProt P49137); assay: Inhibition of MAPKAPK2 (unknown origin) at 1 uM relative to control; values are per cent of control
[2] = target: Serine/threonine-protein kinase 33 (Homo sapiens) (UniProt Q9BYT3); assay: Inhibition of STK33 (unknown origin) at 1 uM relative to control; details: values are per cent of control
How it was run: (§1)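 KinomeSCAN competitive binding panel of 100 kinases; compounds tested at 1 µM in duplicate; read-out is percent […] control.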

[3] = target: RAC-beta serine/threonine-protein kinase (Homo sapiens) (UniProt P31751); assay: Inhibition of AKT2 (unknown origin) at 1 uM relative to control; values are per cent of control
[4] = target: Insulin-like growth factor 1 receptor (Homo sapiens) (UniProt P08069); assay: Inhibition of IGF1R (unknown origin) at 1 uM relative to control; values are per cent of control
[5] = target: T1, Serine/threonine-protein kinase D2 (Homo sapiens) (UniProt Q9BZL6); assay: Inhibition of PRKD2 (unknown origin) at 1 uM relative to control; details: values are per cent of control
T1 sequence (whole entry): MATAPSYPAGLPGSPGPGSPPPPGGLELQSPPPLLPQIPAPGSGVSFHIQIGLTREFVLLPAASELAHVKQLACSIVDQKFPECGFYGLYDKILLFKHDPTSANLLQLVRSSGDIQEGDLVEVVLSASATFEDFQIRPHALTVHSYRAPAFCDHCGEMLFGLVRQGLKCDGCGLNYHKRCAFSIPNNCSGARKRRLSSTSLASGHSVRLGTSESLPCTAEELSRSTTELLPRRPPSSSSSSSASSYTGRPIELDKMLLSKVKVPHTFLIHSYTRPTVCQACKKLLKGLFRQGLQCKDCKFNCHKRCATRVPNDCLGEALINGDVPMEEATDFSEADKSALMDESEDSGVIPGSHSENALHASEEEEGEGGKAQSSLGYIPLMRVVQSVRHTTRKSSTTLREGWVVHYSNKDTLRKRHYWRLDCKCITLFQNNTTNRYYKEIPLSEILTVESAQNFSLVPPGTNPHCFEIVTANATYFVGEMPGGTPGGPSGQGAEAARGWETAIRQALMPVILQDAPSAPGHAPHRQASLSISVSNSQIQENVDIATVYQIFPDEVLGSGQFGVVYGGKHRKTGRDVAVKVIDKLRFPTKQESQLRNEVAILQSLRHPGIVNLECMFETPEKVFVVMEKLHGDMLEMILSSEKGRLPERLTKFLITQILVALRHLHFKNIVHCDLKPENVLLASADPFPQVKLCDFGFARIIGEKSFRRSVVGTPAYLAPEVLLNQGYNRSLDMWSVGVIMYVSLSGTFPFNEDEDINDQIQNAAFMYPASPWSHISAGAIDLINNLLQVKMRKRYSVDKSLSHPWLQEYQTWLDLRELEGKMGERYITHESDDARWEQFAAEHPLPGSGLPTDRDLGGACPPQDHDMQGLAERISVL
How it was run: as §1

[6] = target: T2, Testis-specific serine/threonine-protein kinase 1 (Homo sapiens) (UniProt Q9BXA7); assay: Inhibition of TSSK1B (unknown origin) at 1 uM relative to control; details: values are per cent of control
T2 sequence (whole entry): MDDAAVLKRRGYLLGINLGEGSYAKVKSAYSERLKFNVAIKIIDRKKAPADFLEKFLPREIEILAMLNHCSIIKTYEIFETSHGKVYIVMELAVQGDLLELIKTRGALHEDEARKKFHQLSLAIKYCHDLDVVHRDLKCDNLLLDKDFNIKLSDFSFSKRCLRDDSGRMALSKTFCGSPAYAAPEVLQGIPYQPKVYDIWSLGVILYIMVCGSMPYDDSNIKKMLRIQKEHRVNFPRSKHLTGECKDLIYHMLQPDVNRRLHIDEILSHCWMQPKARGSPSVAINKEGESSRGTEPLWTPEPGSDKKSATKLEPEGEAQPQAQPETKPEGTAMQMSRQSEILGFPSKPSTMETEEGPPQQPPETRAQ
How it was run: as §1

[7] = target: Mitogen-activated protein kinase 10 (Homo sapiens) (UniProt P53779); assay: Inhibition of JNK3 (unknown origin) at 1 uM relative to control; values are per cent of control
[8] = target: Tyrosine-protein kinase SYK (Homo sapiens) (UniProt P43405); assay: Inhibition of SYK (unknown origin) at 1 uM relative to control; details: values are per cent of control
[9] = target: Ephrin type-A receptor 2 (Homo sapiens) (UniProt P29317); assay: Inhibition of EPHA2 (unknown origin) at 1 uM relative to control; values are per cent of control
[10] = target: High affinity nerve growth factor receptor (Homo sapiens) (UniProt P04629); assay: Inhibition of TRKA (unknown origin) at 1 uM relative to control; details: values are per cent of control
How it was run: as §1

[11] = target: T3, Rhodopsin kinase GRK1 (Homo sapiens) (UniProt Q15835); assay: Inhibition of GRK1 (unknown origin) at 1 uM relative to control; values are per cent of control
T3 sequence (whole entry): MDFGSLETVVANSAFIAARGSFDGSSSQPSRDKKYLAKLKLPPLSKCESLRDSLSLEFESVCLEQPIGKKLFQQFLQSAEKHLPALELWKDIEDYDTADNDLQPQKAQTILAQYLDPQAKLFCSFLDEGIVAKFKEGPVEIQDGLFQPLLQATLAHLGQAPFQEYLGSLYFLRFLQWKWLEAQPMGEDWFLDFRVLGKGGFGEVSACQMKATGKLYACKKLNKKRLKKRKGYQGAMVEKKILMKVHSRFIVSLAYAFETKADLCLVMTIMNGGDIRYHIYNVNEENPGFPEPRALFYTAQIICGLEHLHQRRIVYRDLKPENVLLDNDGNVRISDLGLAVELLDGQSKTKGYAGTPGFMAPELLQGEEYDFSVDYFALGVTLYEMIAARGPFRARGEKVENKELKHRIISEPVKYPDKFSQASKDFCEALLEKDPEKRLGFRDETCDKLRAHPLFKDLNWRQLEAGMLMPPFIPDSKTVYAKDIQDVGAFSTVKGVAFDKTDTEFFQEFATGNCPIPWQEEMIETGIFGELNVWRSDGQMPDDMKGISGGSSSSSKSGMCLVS

[12] = Intrinsic clearance in rat liver microsomes at 1 uM after 30 mins by reverse phase HPLC analysis in presence of NADPH; type: ADME; details: read-out: CLH
How it was run: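 Reactions were stopped with MeCN after 0 or 30 min. Samples were analysed by reverse-phase HPLC–tandem MS to give intrinsic clearance (µl/min/mg).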

[13] = target: cAMP-dependent protein kinase catalytic subunit alpha (Homo sapiens) (UniProt P17612); assay: Inhibition of PKACalpha (unknown origin) at 1 uM relative to control; details: values are per cent of control
How it was run: as §1

[14] = target: Epithelial discoidin domain-containing receptor 1 (Homo sapiens) (UniProt Q08345); assay: Inhibition of DDR1 (unknown origin) at 1 uM relative to control; values are per cent of control

Sequence of High affinity nerve growth factor receptor (Homo sapiens) (P04629 33-796 limits assumed): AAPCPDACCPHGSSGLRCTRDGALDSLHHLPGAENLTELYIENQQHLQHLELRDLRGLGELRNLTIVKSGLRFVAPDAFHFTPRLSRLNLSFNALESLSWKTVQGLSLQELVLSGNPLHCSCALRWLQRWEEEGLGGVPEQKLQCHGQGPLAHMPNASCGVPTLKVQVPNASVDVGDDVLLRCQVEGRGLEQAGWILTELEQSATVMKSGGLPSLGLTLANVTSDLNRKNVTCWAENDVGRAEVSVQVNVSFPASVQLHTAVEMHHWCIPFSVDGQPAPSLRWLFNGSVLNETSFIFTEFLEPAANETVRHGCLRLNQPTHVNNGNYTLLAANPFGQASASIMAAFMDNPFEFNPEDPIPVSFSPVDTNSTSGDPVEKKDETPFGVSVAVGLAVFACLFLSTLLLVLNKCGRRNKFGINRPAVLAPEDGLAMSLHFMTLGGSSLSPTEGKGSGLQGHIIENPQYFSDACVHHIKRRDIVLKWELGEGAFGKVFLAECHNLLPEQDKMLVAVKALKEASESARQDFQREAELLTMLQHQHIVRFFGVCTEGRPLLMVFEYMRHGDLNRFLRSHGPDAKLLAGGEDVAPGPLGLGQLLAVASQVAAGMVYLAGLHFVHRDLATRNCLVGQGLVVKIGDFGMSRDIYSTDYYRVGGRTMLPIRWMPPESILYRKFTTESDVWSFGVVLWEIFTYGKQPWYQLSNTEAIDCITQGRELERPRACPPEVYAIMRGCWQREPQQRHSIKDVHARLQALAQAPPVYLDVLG
Sequence of Mitogen-activated protein kinase 10 (Homo sapiens) (P53779 whole entry): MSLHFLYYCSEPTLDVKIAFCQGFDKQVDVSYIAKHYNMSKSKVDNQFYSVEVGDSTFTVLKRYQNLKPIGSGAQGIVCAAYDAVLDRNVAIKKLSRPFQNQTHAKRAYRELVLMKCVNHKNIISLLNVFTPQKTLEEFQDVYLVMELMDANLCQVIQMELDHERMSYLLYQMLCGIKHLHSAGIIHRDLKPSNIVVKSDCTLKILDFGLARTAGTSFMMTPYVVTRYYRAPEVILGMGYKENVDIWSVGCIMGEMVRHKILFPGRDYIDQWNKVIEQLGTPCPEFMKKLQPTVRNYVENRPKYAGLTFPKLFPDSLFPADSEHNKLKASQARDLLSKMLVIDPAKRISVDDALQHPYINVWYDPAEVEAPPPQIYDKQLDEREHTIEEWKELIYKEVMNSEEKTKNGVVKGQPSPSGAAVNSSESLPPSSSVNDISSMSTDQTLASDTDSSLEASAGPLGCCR
Sequence of Serine/threonine-protein kinase 33 (Homo sapiens) (Q9BYT3 whole entry, looked up): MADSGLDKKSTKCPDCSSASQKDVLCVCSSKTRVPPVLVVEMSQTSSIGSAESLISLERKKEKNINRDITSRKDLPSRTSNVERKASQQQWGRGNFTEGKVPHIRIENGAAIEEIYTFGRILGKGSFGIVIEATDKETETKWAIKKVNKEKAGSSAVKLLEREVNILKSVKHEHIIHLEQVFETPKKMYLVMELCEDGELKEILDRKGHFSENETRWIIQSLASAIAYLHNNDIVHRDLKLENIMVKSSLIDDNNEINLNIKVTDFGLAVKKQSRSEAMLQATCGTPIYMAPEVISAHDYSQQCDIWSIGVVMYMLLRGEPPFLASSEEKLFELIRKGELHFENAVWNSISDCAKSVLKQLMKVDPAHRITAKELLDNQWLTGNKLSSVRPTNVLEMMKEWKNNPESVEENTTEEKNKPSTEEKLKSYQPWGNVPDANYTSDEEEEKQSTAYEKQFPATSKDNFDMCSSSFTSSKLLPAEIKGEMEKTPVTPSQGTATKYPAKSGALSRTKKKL
Sequence of RAC-beta serine/threonine-protein kinase (Homo sapiens) (P31751 whole entry): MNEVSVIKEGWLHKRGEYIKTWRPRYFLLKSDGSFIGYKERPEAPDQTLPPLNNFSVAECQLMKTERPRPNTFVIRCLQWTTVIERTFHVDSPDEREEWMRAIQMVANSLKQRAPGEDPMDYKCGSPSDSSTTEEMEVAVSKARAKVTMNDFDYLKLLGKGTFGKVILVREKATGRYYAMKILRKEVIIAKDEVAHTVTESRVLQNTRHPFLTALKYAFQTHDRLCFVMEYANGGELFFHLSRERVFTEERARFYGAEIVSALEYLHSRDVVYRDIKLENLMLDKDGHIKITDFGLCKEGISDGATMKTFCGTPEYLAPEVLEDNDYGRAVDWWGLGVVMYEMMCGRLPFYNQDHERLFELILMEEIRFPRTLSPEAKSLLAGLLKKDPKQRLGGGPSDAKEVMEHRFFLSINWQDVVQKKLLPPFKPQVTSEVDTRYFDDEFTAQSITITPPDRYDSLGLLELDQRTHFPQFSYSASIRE
Sequence of Insulin-like growth factor 1 receptor (Homo sapiens) (P08069 31-736 limits assumed): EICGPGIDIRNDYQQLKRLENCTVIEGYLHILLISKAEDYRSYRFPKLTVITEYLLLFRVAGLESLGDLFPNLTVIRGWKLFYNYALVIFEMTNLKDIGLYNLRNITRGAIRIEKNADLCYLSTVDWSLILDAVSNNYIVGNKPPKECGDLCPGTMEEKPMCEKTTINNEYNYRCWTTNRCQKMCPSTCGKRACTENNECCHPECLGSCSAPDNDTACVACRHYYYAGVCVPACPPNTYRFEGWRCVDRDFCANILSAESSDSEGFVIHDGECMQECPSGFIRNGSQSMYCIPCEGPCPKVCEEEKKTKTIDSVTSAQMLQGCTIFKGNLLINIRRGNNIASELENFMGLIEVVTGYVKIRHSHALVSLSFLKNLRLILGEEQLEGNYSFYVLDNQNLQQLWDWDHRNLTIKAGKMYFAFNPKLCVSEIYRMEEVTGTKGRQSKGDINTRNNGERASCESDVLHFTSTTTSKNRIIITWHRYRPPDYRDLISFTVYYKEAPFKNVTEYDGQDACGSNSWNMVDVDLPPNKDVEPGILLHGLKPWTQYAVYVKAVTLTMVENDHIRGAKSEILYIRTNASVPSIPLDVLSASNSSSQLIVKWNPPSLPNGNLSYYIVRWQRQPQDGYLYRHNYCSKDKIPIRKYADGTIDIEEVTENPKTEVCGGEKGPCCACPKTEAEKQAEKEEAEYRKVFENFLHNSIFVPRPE
Sequence of Insulin-like growth factor 1 receptor (Homo sapiens) (P08069 741-1367 limits assumed): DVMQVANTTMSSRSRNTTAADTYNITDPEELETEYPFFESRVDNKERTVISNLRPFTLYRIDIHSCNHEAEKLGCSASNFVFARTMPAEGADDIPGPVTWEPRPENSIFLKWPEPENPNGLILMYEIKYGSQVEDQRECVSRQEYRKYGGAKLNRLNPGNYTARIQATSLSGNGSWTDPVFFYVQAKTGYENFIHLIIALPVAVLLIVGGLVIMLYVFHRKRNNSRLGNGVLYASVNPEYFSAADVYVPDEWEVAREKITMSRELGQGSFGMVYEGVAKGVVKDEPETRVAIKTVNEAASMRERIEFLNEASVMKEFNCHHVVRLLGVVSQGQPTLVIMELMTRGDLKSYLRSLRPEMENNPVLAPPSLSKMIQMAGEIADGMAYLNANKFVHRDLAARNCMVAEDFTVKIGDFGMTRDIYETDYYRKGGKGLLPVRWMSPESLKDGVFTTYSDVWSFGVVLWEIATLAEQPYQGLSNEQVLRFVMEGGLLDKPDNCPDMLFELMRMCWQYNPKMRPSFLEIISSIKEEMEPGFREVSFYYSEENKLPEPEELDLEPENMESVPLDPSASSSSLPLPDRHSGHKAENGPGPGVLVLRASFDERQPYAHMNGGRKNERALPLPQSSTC
Sequence of Ephrin type-A receptor 2 (Homo sapiens) (P29317 whole entry): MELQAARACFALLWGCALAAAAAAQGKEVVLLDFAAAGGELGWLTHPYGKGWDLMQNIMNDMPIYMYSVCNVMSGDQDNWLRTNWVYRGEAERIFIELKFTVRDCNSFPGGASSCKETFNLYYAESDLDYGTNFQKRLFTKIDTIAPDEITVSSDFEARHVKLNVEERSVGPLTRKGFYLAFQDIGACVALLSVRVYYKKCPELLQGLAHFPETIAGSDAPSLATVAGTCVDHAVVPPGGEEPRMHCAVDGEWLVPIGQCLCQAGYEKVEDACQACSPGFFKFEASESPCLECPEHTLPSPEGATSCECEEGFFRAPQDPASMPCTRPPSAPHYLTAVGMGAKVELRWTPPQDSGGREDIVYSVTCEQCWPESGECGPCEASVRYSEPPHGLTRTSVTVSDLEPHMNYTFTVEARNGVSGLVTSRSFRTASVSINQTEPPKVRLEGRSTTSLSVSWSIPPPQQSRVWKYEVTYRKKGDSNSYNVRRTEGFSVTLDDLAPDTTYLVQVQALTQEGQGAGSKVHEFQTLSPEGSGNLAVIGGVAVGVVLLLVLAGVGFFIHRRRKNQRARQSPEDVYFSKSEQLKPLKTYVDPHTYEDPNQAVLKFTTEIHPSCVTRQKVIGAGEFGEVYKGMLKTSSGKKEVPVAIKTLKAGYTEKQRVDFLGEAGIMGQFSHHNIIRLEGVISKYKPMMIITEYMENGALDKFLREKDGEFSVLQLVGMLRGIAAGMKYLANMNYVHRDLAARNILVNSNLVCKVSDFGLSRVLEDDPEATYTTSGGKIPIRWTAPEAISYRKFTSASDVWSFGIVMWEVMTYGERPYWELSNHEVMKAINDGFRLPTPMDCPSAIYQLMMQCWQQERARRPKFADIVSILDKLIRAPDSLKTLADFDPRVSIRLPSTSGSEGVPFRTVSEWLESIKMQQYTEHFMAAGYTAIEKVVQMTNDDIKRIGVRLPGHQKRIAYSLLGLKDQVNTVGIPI
Sequence of MAP kinase-activated protein kinase 2 (Homo sapiens) (P49137 whole entry, looked up): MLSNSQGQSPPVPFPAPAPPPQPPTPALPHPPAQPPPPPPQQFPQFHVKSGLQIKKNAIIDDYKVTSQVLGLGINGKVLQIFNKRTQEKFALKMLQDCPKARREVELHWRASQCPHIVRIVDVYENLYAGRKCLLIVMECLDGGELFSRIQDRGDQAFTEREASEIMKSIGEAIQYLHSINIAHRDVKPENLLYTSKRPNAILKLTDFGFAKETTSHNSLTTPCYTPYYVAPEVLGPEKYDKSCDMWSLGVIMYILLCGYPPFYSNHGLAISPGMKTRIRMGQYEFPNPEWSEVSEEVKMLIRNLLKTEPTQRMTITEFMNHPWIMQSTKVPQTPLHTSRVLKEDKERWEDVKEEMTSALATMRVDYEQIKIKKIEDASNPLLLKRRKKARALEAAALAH

Row | residual activity [1] [%] | residual binding, % of control [2] [%] | residual activity [3] [%] | residual activity [4] [%] | residual binding, % of control [5] [%] | residual binding, % of control [6] [%] | residual activity [7] [%] | residual binding, % of control [8] [%] | residual activity [9] [%] | residual binding, % of control [10] [%] | residual activity [11] [%] | microsomal CLint at 1 µM [12] [µL/min/mg] | residual binding, % of control [13] [%] | residual activity [14] [%] | SMILES
1 | 94 | 100 | 96 | 85 | 99 | 89 | 93 | 97 | 78 | 100 | 99 | < 14 | 100 | 98 | CCOC(=O)c1sc(-c2ccncc2)nc1O
2 | 100 | 100 | 100 | 76 | 77 | 83 | 46 | 56 | 80 | 92 | 100 | 99 | 70 | 84 | COc1ccc(-c2nc(-c3ccnc(N)n3)sc2C(N)=O)c(Cl)c1

Row | SMILES | residual activity [1] [%] | residual binding, % of control [2] [%] | residual activity [3] [%] | residual activity [4] [%] | residual binding, % of control [5] [%] | residual binding, % of control [6] [%] | residual activity [7] [%] | residual binding, % of control [8] [%] | residual activity [9] [%] | residual binding, % of control [10] [%] | residual activity [11] [%] | microsomal CLint at 1 µM [12] [µL/min/mg] | residual binding, % of control [13] [%] | residual activity [14] [%]
3 | NC(=O)c1sc(-c2ccnc(N)n2)nc1-c1ccc(Cl)cc1Cl | 96 | 100 | 100 | 94 | 92 | 100 | 83 | 72 | 88 | 100 | 75 | 22 | 69 | 80
